Reference: ChEMBL document CHEMBL5058577, “EUbOPEN Chemogenomics Library 2 (Multiplex)” (2022)

Test system: HEK-293T
Experiment: Multiplex assay against HEK293T
Assay type: toxicity, cell-based
Conditions: human
Outline: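 Values for tubulin, mitochondrial-mass and membrane-permeability phenotypes are per cents of cells with healthy nuclei. These cells were identified by CellPathfinder machine-learning gating of live cells that had been stained at seeding with Hoechst33342, BioTracker Green Microtubule Cytoskeleton Dye, MitoTracker Red and Annexin V Alexa Fluor 680 and imaged on a CQ1 microscope at 37°C and 5% CO2 after compound addition. The gating first set Hoechst high-intensity objects apart from normal cells, then split normal cells into healthy, pyknosed or fragmented nuclei, and pyknosed cells into mitotic or apoptotic.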

[1] = 12 h, 1 µM, compound concentration 1 uM, replicate 1
[2] = 12 h, 1 µM, compound concentration 1 uM, replicate 2
[3] = 12 h, 10 µM, compound concentration 10 uM, replicate 1
[4] = 12 h, 10 µM, compound concentration 10 uM, replicate 2
[5] = 24 h, 1 µM, compound concentration 1 uM, replicate 1
[6] = 24 h, 1 µM, compound concentration 1 uM, replicate 2
[7] = 24 h, 10 µM, compound concentration 10 uM, replicate 1
[8] = 24 h, 10 µM, compound concentration 10 uM, replicate 2
[9] = 48 h, 1 µM, compound concentration 1 uM, replicate 1
[10] = 48 h, 1 µM, compound concentration 1 uM, replicate 2
[11] = 48 h, 10 µM, compound concentration 10 uM, replicate 1
[12] = 48 h, 10 µM, compound concentration 10 uM, replicate 2

Nc1nc(CC(=O)Nc2ccc(CCNC[C@H](O)c3ccccc3)cc2)cs1 [MIRABEGRON]
Population Apoptotic (%) [1]: 22% | Population Fragmented Nuclei (%) [1]: 5% | Population Healthy Nuclei (%) [1]: 84% | Population Hoechst High Intensity Objects (%) [1]: 5% | Population Membrane Permeable-Phenotype (%) [1]: 0% | Population Mitochondria Different-Phenotype (%) [1]: 45% | Population Mitotic Cells (%) [1]: 77% | Population Normal (%) [1]: 94% | Population Pyknosed Nuclei (%) [1]: 10% | Population Tubulin-Different-Phenotype (%) [1]: 19% | Total Cell Count [1]: 455 | Population Apoptotic (%) [2]: 55% | Population Fragmented Nuclei (%) [2]: 8% | Population Healthy Nuclei (%) [2]: 80% | Population Mitochondria Different-Phenotype (%) [2]: 56% | Population Mitotic Cells (%) [2]: 44% | Population Pyknosed Nuclei (%) [2]: 11% | Total Cell Count [2]: 332 | Population Apoptotic (%) [3]: 32% | Population Fragmented Nuclei (%) [3]: 5% | Population Healthy Nuclei (%) [3]: 77% | Population Hoechst High Intensity Objects (%) [3]: 7% | Population Membrane Permeable-Phenotype (%) [3]: 0% | Population Mitochondria Different-Phenotype (%) [3]: 51% | Population Mitotic Cells (%) [3]: 67% | Population Normal (%) [3]: 92% | Population Pyknosed Nuclei (%) [3]: 17% | Population Tubulin-Different-Phenotype (%) [3]: 41% | Total Cell Count [3]: 423 | Population Apoptotic (%) [4]: 44% | Population Fragmented Nuclei (%) [4]: 11% | Population Healthy Nuclei (%) [4]: 74% | Population Hoechst High Intensity Objects (%) [4]: 8% | Population Mitochondria Different-Phenotype (%) [4]: 64% | Population Mitotic Cells (%) [4]: 56% | Population Normal (%) [4]: 91% | Population Pyknosed Nuclei (%) [4]: 14% | Population Tubulin-Different-Phenotype (%) [4]: 29% | Total Cell Count [4]: 388 | Population Apoptotic (%) [5]: 28% | Population Fragmented Nuclei (%) [5]: 10% | Population Healthy Nuclei (%) [5]: 80% | Population Hoechst High Intensity Objects (%) [5]: 2% | Population Membrane Permeable-Phenotype (%) [5]: 0% | Population Mitochondria Different-Phenotype (%) [5]: 30% | Population Mitotic Cells (%) [5]: 71% | Population Normal (%) [5]: 97% | Population Pyknosed Nuclei (%) [5]: 9% | Population Tubulin-Different-Phenotype (%) [5]: 14% | Total Cell Count [5]: 635 | Population Apoptotic (%) [6]: 27% | Population Fragmented Nuclei (%) [6]: 8% | Population Healthy Nuclei (%) [6]: 83% | Population Hoechst High Intensity Objects (%) [6]: 3% | Population Mitochondria Different-Phenotype (%) [6]: 41% | Population Mitotic Cells (%) [6]: 72% | Population Normal (%) [6]: 96% | Population Pyknosed Nuclei (%) [6]: 7% | Population Tubulin-Different-Phenotype (%) [6]: 13% | Total Cell Count [6]: 390 | Population Apoptotic (%) [7]: 31% | Population Fragmented Nuclei (%) [7]: 8% | Population Healthy Nuclei (%) [7]: 77% | Population Hoechst High Intensity Objects (%) [7]: 4% | Population Membrane Permeable-Phenotype (%) [7]: 0% | Population Mitochondria Different-Phenotype (%) [7]: 32% | Population Mitotic Cells (%) [7]: 68% | Population Normal (%) [7]: 95% | Population Pyknosed Nuclei (%) [7]: 13% | Population Tubulin-Different-Phenotype (%) [7]: 23% | Total Cell Count [7]: 552 | Population Apoptotic (%) [8]: 35% | Population Fragmented Nuclei (%) [8]: 9% | Population Healthy Nuclei (%) [8]: 82% | Population Hoechst High Intensity Objects (%) [8]: 5% | Population Mitochondria Different-Phenotype (%) [8]: 49% | Population Mitotic Cells (%) [8]: 64% | Population Normal (%) [8]: 94% | Population Pyknosed Nuclei (%) [8]: 7% | Total Cell Count [8]: 524 | Population Apoptotic (%) [9]: 18% | Population Fragmented Nuclei (%) [9]: 13% | Population Healthy Nuclei (%) [9]: 80% | Population Hoechst High Intensity Objects (%) [9]: 1% | Population Membrane Permeable-Phenotype (%) [9]: 1% | Population Mitochondria Different-Phenotype (%) [9]: 14% | Population Mitotic Cells (%) [9]: 81% | Population Normal (%) [9]: 98% | Population Pyknosed Nuclei (%) [9]: 5% | Population Tubulin-Different-Phenotype (%) [9]: 10% | Total Cell Count [9]: 1141 | Population Apoptotic (%) [10]: 28% | Population Fragmented Nuclei (%) [10]: 17% | Population Healthy Nuclei (%) [10]: 76% | Population Hoechst High Intensity Objects (%) [10]: 0% | Population Mitochondria Different-Phenotype (%) [10]: 21% | Population Mitotic Cells (%) [10]: 71% | Population Normal (%) [10]: 99% | Total Cell Count [10]: 662 | Population Apoptotic (%) [11]: 26% | Population Fragmented Nuclei (%) [11]: 12% | Population Healthy Nuclei (%) [11]: 78% | Population Hoechst High Intensity Objects (%) [11]: 3% | Population Membrane Permeable-Phenotype (%) [11]: 0% | Population Mitochondria Different-Phenotype (%) [11]: 25% | Population Mitotic Cells (%) [11]: 73% | Population Normal (%) [11]: 96% | Population Pyknosed Nuclei (%) [11]: 8% | Population Tubulin-Different-Phenotype (%) [11]: 16% | Total Cell Count [11]: 818 | Population Apoptotic (%) [12]: 28% | Population Healthy Nuclei (%) [12]: 80% | Population Hoechst High Intensity Objects (%) [12]: 2% | Population Mitochondria Different-Phenotype (%) [12]: 30% | Population Mitotic Cells (%) [12]: 71% | Population Normal (%) [12]: 97% | Population Pyknosed Nuclei (%) [12]: 6% | Population Tubulin-Different-Phenotype (%) [12]: 15% | Total Cell Count [12]: 750
